Experimental findings from ChEMBL document CHEMBL3526048, “In vitro metabolism of rivoglitazone, a novel peroxisome proliferator-activated receptor γ agonist, in rat, monkey, and human liver microsomes and freshly isolated hepatocytes” (Drug Metab Dispos, 2011) are described below.

The test system of data set [1] is Liver microsome. As to the kind of experiment: Drug metabolism in Sprague-Dawley rat liver microsomes assessed as formation of 3-(4-((6-methoxy-1-methyl-1H-benzo[d]imidazol-2-yl)methoxy)phenyl)-2-(methylthio)propanoic acid at 20 uM after 2 to 4 hrs by radio-HPLC/LC-MS/MS analysis in presence of NADPH-generating system/SAM and UDPGA/SAM. The class given is ADME.

Data set [2] in a line: Drug metabolism in cynomolgus monkey liver microsomes assessed as formation of 3-(4-((6-methoxy-1-methyl-1H-benzo[d]imidazol-2-yl)methoxy)phenyl)-2-(methylsulfinyl)propanamide at 20 uM after 2 hrs by radio-HPLC/LC-MS/MS analysis in presence of NADPH-generating system/SAM. The class given is ADME, Macaca fascicularis.
The test system of data set [3] is Liver microsome. As to the kind of experiment: Drug metabolism in Sprague-Dawley rat liver microsomes assessed as formation of 2-hydroxy-3-(4-((6-methoxy-1-methyl-1H-benzo[d]imidazol-2-yl)methoxy)phenyl)propanamide at 20 uM after 2 hrs by radio-HPLC/LC-MS/MS analysis in presence of NADPH-generating system and NADPH-generating system/SAM. The class given is ADME. Background: Microsomes from liver hold many membrane-bound enzymes, among them those of drug oxidation.

Data set [4] has as its target T1, Cytochrome P450 1A2 (Homo sapiens, UniProt P05177).
T1 sequence (P05177 whole entry): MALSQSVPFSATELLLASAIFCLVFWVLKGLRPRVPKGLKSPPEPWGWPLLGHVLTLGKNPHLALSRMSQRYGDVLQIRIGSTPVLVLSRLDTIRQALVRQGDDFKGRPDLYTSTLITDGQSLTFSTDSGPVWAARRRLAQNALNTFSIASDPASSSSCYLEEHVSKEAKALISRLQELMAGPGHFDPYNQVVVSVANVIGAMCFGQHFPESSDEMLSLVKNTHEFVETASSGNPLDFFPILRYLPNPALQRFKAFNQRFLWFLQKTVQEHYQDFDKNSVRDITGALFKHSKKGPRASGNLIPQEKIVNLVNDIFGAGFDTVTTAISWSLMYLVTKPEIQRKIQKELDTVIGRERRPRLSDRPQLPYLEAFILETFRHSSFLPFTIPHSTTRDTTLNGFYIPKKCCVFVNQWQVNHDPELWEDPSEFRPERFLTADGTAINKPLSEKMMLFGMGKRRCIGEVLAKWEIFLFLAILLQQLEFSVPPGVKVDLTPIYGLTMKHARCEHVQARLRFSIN
Nature of the data set: Activity of human CYP1A2 expressed in microsomes isolated from baculovirus infected insect cell assessed as enzyme-mediated 3-(4-((6-methoxy-1-methyl-1H-benzo[d]imidazol-2-yl)methoxy)phenyl)-2-(methylsulfonyl)propanamide formation at 20 uM after 2 hrs by radio-HPLC/LC-MS/MS analysis in presence of NADPH-generating system/SAM. The class given is ADME.

Data set [5] deals with T1, Cytochrome P450 1A2. As to the kind of experiment: Activity of human CYP1A2 expressed in microsomes isolated from baculovirus infected insect cell assessed as enzyme-mediated 2-hydroxy-3-(4-((6-methoxy-1-methyl-1H-benzo[d]imidazol-2-yl)methoxy)phenyl)propanamide formation at 20 uM after 2 hrs by radio-HPLC/LC-MS/MS analysis in presence of NADPH-generating system and NADPH-generating system/SAM. In kind it is ADME. A digest of the protocol:
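Baculovirus/insect-cell microsomes expressing single human CYPs, 1 mg/ml protein, with 50 mM potassium phosphate (pH 7.4) or 100 mM Tris-HCl (pH 7.5). NADPH-generating system: 2 mM NADP⁺, 20 mM glucose 6-phosphate, 2 units/ml G6PDH, 10 mM MgCl₂. [¹⁴C]rivoglitazone at 20 μM, 2 h at 37°C with shaking. Control used insect-cell control supersomes. Stopped with acetonitrile; supernatant concentrated under nitrogen; metabolites analysed by radio-HPLC, LC-MS and LC-MS/MS.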

In data set [6] the target is T2, UDP-glucuronosyltransferase 1A9 (Homo sapiens, UniProt O60656).
T2 sequence (O60656 whole entry): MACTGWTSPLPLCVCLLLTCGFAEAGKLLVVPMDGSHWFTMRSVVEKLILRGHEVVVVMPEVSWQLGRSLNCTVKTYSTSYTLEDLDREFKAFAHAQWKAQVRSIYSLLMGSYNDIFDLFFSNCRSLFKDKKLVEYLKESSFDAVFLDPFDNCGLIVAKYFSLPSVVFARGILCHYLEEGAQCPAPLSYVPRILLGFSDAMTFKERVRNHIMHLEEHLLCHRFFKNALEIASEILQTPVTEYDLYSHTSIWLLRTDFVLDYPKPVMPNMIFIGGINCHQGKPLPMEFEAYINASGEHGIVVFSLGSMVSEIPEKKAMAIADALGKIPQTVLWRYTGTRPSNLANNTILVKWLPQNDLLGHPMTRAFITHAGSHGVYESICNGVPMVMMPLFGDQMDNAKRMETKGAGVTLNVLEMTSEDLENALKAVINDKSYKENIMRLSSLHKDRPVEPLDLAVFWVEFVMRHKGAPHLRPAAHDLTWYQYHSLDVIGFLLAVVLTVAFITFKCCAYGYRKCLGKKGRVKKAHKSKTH
Nature of the data set: Activity of human UGT1A9 expressed in microsomes isolated from baculovirus infected insect cell assessed as enzyme-mediated (2S,3S,4S,5R,6R)-3,4,5-trihydroxy-6-(5-(4-((6-methoxy-1-methyl-1H-benzo[d]imidazol-2-yl)methoxy)benzyl)-2,4-dioxothiazolidin-3-yl)tetrahydro-2H-pyran-2-carboxylic acid formation at 20 uM after 4 hrs by radio-HPLC/LC-MS/MS analysis in presence of UDPGA. The class given is ADME.

Data set [7] in a line: Drug metabolism in human hepatocytes assessed as formation of 3-(4-((6-methoxy-1-methyl-1H-benzo[d]imidazol-2-yl)methoxy)phenyl)-2-(methylthio)propanamide at 30 uM after 3 hrs by radio-HPLC/LC-MS/MS analysis in presence of NADPH-generating system/SAM. In kind it is ADME, cell-based, Hepatocyte.
Data set [8] deals with T1, Cytochrome P450 1A2. Nature of the data set: Activity of human CYP1A2 expressed in microsomes isolated from baculovirus infected insect cell assessed as enzyme-mediated (2S,3S,4S,5R,6R)-6-((1-carboxy-2-(4-((6-methoxy-1-methyl-1H-benzo[d]imidazol-2-yl)methoxy)phenyl)ethylthio)carbonylamino)-3,4,5-trihydroxytetrahydro-2H-pyran-2-carboxylic acid formation at 20 uM after 2 hrs by radio-HPLC/LC-MS/MS analysis in presence of NADPH-generating system/SAM. In kind it is ADME.

Data set [9] can be described thus: Drug metabolism in rat hepatocytes assessed as formation of 5-(4-((6-methoxy-1H-benzo[d]imidazol-2-yl)methoxy)benzyl)thiazolidine-2,4-dione at 30 uM after 3 hrs by radio-HPLC/LC-MS/MS analysis in presence of NADPH-generating system and NADPH-generating system/SAM. The class given is ADME, cell-based, Hepatocyte.
Data set [10] concerns Liver microsome. Nature of the data set: Drug metabolism in human liver microsomes assessed as formation of 2-((4-((2,4-dioxothiazolidin-5-yl)methyl)phenoxy)methyl)-1-methyl-1H-benzo[d]imidazol-6-yl hydrogen sulfate at 20 uM by radio-HPLC/LC-MS/MS analysis. The class given is ADME.
Data set [11] concerns the target T1, Cytochrome P450 1A2. As to the kind of experiment: Activity of human CYP1A2 expressed in microsomes isolated from baculovirus infected insect cell assessed as enzyme-mediated 3-(4-((6-methoxy-1-methyl-1H-benzo[d]imidazol-2-yl)methoxy)phenyl)-2-(methylthio)propanoic acid formation at 20 uM after 2 hrs by radio-HPLC/LC-MS/MS analysis in presence of NADPH-generating system/SAM and UDPGA/SAM. The class given is ADME.

`COc1ccc2nc(COc3ccc(C[14CH]4SC(=O)NC4=O)cc3)n(C)c2c1.Cl` (racemic): the Drug metabolism entry is “metabolite_detected” in the data set with Liver microsome [1]; “metabolite_detected” in data set [2]; “metabolite_detected” in the data set with Liver microsome [3]; “metabolite_not_detected” at Cytochrome P450 1A2 [4]; “metabolite_detected” at Cytochrome P450 1A2 [5]; “metabolite_not_detected” in data set [6]. The Drug metabolism entry is given as “metabolite_detected” in [7]; “metabolite_not_detected” at Cytochrome P450 1A2 [8]; “metabolite_detected” in [9]; “metabolite_not_detected” in the data set with Liver microsome [10]; “metabolite_not_detected” on Cytochrome P450 1A2 [11].
